Here are results for 22 molecules from ChEMBL document CHEMBL1126084, “2-Acetylpyridine thiocarbonohydrazones. Potent inactivators of herpes simplex virus ribonucleotide reductase” (J Med Chem, 1992).

Assay [1] has as its system Human alphaherpesvirus 1. The assay can be described thus: Inhibition of HSV-1 ribonucleotide reductase. Details: concentration or dose not given beside the values. As to conditions: concentration not given here. An outline of the steps:
(§1)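 Partially purified HSV-1 ribonucleotide reductase, assayed by reduction of purified [14C]CDP in 200 mM Hepes Na+ pH 7.7, 10 mM dithiothreitol, 2 μM CDP (500 Ci/mol, 3–4 × Km), with and without 5 μM inhibitor unless otherwise indicated. First-order kinact (per hour) and v0 of decelerating product time courses come from iterative nonlinear least squares. kinact is the net increase over the uninhibited control, and % inhibition refers to v0.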

In assay [2] the test system is Human alphaherpesvirus 1. The assay can be described thus: Inhibitory index against HSV-1 ribonucleotide reductase. In a few lines: (§2)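 Index per eq 1 combines kinact and percent inhibition of initial velocity from reductase reactions ±5 μM inhibitor (unless otherwise indicated). 0.99 is subtracted from the calculated ratio, so a non-inhibiting, non-inactivating compound scores zero. HSV-1 and human enzymes were assayed under their respective conditions.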

Assay [3] relates to Human alphaherpesvirus 1. The assay can be described thus: Inactivation of HSV-1 ribonucleotide reductase at rate constant K inact. In a few lines:
as §1

Assay [4] deals with T1, Ribonucleoside-diphosphate reductase RR1 (Homo sapiens) (UniProt P23921+Q7LG56+P31350). The assay can be described thus: Inhibition of human ribonucleotide reductase. Type of assay: protein-complex assay. The arrangement: concentration or dose not given beside the values. As to conditions: concentration not given here. An outline of the steps:
(§3)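 The ATP contributed about 3 μM iron, keeping inhibitors iron-complexed. Reactions ran ±5 μM inhibitor unless otherwise indicated. kinact (per hour, net over the control) and v0 came from iterative nonlinear least-squares fits of decelerating time courses.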

The target in assay [5] is T1, Ribonucleoside-diphosphate reductase RR1 (Homo sapiens). The assay can be described thus: Inactivation of human ribonucleotide reductase at rate constant K inact. Type of assay: protein-complex assay. In a few lines: as §3
For assay [6] the target is unchanged. The assay can be described thus: Inhibitory index against human ribonucleotide reductase. In kind it is protein-complex assay. An outline of the steps:
as §2

Assay [7] shares this target. The assay can be described thus: Apparent enzyme activity measured as the ratio of HSV-1 and human enzyme inhibition induces. Type of assay: functional. The following applies: Human alphaherpesvirus 1. An outline of the steps:
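Apparent selectivity is the ratio of HSV-1 to human inhibition indices, each from eq 1 at 5 μM inhibitor or at the indicated concentration for each enzyme.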

A word on the inhibition: it is the relative decrease from the control value, in per cent. As usually defined, the kinact is the maximal first-order rate at which the target is inactivated.

Take `C/C(=N\NC(=O)N/N=C(\S)Nc1ccccc1Cl)c1ccccn1`: the inhibition with Human alphaherpesvirus 1 [1] turned out to be 30%. Further, the Inhibitory index in the assay with Human alphaherpesvirus 1 [2] stood at 7.5. The inactivation rate constant (kinact) in the assay on Human alphaherpesvirus 1 [3] was determined as 5 h⁻¹.

Take `C/C(=N\N=C(/S)N/N=C(\S)Nc1cccc(Br)c1)c1ccccn1`: the inhibition was found to be 21% in assay [4] and 15% with Human alphaherpesvirus 1 [1]. The kinact in assay [5] was determined as 2 h⁻¹; in the assay with Human alphaherpesvirus 1 [3], 40 h⁻¹. The Inhibitory index in assay [6] came to 2.8; in the assay with Human alphaherpesvirus 1 [2], 47. Also, the Apparent selectivity (HSV-1/human inhibition index ratio) in assay [7] was found to be 17.

As to `C/C(=N\N=C(/S)N/N=C(\S)Nc1cccc(C#N)c1)c1ccccn1`, the inhibition in assay [4] stood at 80%; in the assay on Human alphaherpesvirus 1 [1], 0%. For the same molecule, the inactivation rate constant (kinact) was 0.6 h⁻¹ in assay [5] and 32 h⁻¹ with Human alphaherpesvirus 1 [3]. Moreover, the Inhibitory index in assay [6] was 6.6; in the assay on Human alphaherpesvirus 1 [2], 32. In assay [7], the Apparent selectivity (HSV-1/human inhibition index ratio) amounted to 4.8.

For the molecule `COc1ccccc1/N=C(\S)N/N=C(\S)N/N=C(\C)c1ccccn1`, the values for the inhibition (in assay [4]; in the assay with Human alphaherpesvirus 1 [1]) were 44% and 0%, respectively. The maximal inactivation rate constant (kinact) stood at 2.1 h⁻¹ in assay [5] and 23 h⁻¹ in the assay with Human alphaherpesvirus 1 [3]. The Inhibitory index came out at 4.5 in assay [6] and 23 in the assay on Human alphaherpesvirus 1 [2]. Moreover, the Apparent selectivity (HSV-1/human inhibition index ratio) in assay [7] was found to be 5.1.

In the case of `C/C(=N\N=C(/S)N/N=C(\S)Nc1ccc(Cl)cc1C)c1ccccn1`, the inhibition amounted to 55% in assay [4] and 31% with Human alphaherpesvirus 1 [1]. Moreover, the inactivation rate constant (kinact) in assay [5] was 1 h⁻¹; in the assay on Human alphaherpesvirus 1 [3] it was 29 h⁻¹. The Inhibitory index in assay [6] came to 3.4; in the assay on Human alphaherpesvirus 1 [2] it was 42. For the same molecule, the Apparent selectivity (HSV-1/human inhibition index ratio) in assay [7] was found to be 12.

With `C/C(=N\N=C(/S)N/N=C(\S)Nc1ccc(C(C)(C)C)cc1)c1ccccn1`, the inhibition with Human alphaherpesvirus 1 [1] stood at 10%. Further, in the assay on Human alphaherpesvirus 1 [3], the kinact was 16 h⁻¹.

Take `C/C(=N\N=C(/S)N/N=C(\S)Nc1ccccc1Br)c1ccccn1`: the values for the inhibition (in assay [4]; in the assay on Human alphaherpesvirus 1 [1]) were 14% and 38%, respectively. Further, the inactivation rate constant (kinact) in assay [5] came out at 0 h⁻¹; with Human alphaherpesvirus 1 [3], 21 h⁻¹. The results for the Inhibitory index (in assay [6]; in the assay with Human alphaherpesvirus 1 [2]) were 0.16 and 34, respectively. In addition, the Apparent selectivity (HSV-1/human inhibition index ratio) in assay [7] was 210.

For the molecule `C/C(=N\N=C(/S)N/N=C(\S)Nc1ccc(Cl)cc1)c1ccccn1`, the inhibition in assay [4] was 73%; in the assay with Human alphaherpesvirus 1 [1], 61%. Further, the kinact in assay [5] was found to be 0 h⁻¹; in the assay on Human alphaherpesvirus 1 [3] it was 39 h⁻¹. Moreover, the Inhibitory index in assay [6] amounted to 2.6; with Human alphaherpesvirus 1 [2] it was 99. Besides, the Apparent selectivity (HSV-1/human inhibition index ratio) in assay [7] came to 38.

`COc1cccc(N/C(S)=N/N=C(\S)N/N=C(\C)c2ccccn2)c1`: the inhibition in assay [4] was 58%; with Human alphaherpesvirus 1 [1], 6.7%. Besides, the figures for the kinact (in assay [5]; in the assay on Human alphaherpesvirus 1 [3]) were 7 h⁻¹ and 21 h⁻¹, respectively. Also, the Inhibitory index was found to be 1.7 in assay [6] and 22 in the assay on Human alphaherpesvirus 1 [2]. Further, the Apparent selectivity (HSV-1/human inhibition index ratio) in assay [7] was found to be 1.3.

Regarding `C/C(=N\NC(=O)NNC(=O)Nc1ccccc1Cl)c1ccccn1`, the inhibition in the assay with Human alphaherpesvirus 1 [1] amounted to 0%. The same molecule came in with an Inhibitory index in the assay with Human alphaherpesvirus 1 [2] of 0. For the same molecule, the inactivation rate constant (kinact) with Human alphaherpesvirus 1 [3] worked out at 0 h⁻¹.

`C/C(=N\Nc1nnc(Nc2ccccc2Cl)s1)c1ccccn1`: in the assay on Human alphaherpesvirus 1 [1], the inhibition stood at 53%. Besides, the Inhibitory index with Human alphaherpesvirus 1 [2] is 32. Further, the maximal inactivation rate constant (kinact) with Human alphaherpesvirus 1 [3] turned out to be 15 h⁻¹.

Regarding `C/C(=N\N=C(/S)N/N=C(\S)Nc1ccc(I)cc1)c1ccccn1`, the inhibition in assay [4] amounted to 5%; with Human alphaherpesvirus 1 [1], 24%. Moreover, the kinact in assay [5] came out at 0 h⁻¹; in the assay with Human alphaherpesvirus 1 [3], 22 h⁻¹. For the same molecule, the Inhibitory index in assay [6] worked out at 0.05; in the assay on Human alphaherpesvirus 1 [2] it was 29. For the same molecule, the Apparent selectivity (HSV-1/human inhibition index ratio) in assay [7] amounted to 560.

In the case of `COc1ccc(N/C(S)=N/N=C(\S)N/N=C(\C)c2ccccn2)cc1`, the inhibition in assay [4] was found to be 52%; in the assay on Human alphaherpesvirus 1 [1], 45%. Also, the kinact worked out at 0 h⁻¹ in assay [5] and 16 h⁻¹ with Human alphaherpesvirus 1 [3]. The results for the Inhibitory index (in assay [6]; in the assay on Human alphaherpesvirus 1 [2]) were 1.1 and 29, respectively. Further, the Apparent selectivity (HSV-1/human inhibition index ratio) in assay [7] was 28.

Consider `COc1ccc([N+](=O)[O-])cc1/N=C(\S)N/N=C(\S)N/N=C(\C)c1ccccn1`, for which the inhibition is 11% in assay [4] and 44% with Human alphaherpesvirus 1 [1]. Besides, the inactivation rate constant (kinact) in assay [5] is 3 h⁻¹; with Human alphaherpesvirus 1 [3] it was 40 h⁻¹. The Inhibitory index in assay [6] amounted to 3.5; in the assay on Human alphaherpesvirus 1 [2], 71. Also, in assay [7], the Apparent selectivity (HSV-1/human inhibition index ratio) is 21.

For `C/C(=N\N=C(/S)N/N=C(\S)Nc1ccc(C)cc1)c1ccccn1`, the inhibition in assay [4] stood at 64%; with Human alphaherpesvirus 1 [1] it was 25%. Further, the kinact turned out to be 2 h⁻¹ in assay [5] and 16 h⁻¹ with Human alphaherpesvirus 1 [3]. Besides, the figures for the Inhibitory index (in assay [6]; with Human alphaherpesvirus 1 [2]) were 7 and 21, respectively. Moreover, the Apparent selectivity (HSV-1/human inhibition index ratio) in assay [7] turned out to be 3.

Molecule `C/C(=N\N=C(/S)N/N=C(\S)Nc1ccccc1Cl)c1cccc[n+]1[O-]` showed an inhibition in the assay with Human alphaherpesvirus 1 [1] of 11%. This molecule also had an Inhibitory index in the assay on Human alphaherpesvirus 1 [2] of 1.2. Also, in the assay with Human alphaherpesvirus 1 [3], the kinact amounted to 1 h⁻¹.

Regarding `S=C(N/N=C/c1ccccn1)NNC(=S)Nc1ccccc1Cl`, the inhibition is 45% in assay [4] and 51% with Human alphaherpesvirus 1 [1]. In addition, the figures for the kinact (in assay [5]; with Human alphaherpesvirus 1 [3]) were 0 h⁻¹ and 12 h⁻¹, respectively. The Inhibitory index is 0.8 in assay [6] and 25 with Human alphaherpesvirus 1 [2]. In addition, the Apparent selectivity (HSV-1/human inhibition index ratio) in assay [7] came out at 31.

Regarding `C/C(=N\N=C(/S)N/N=C(\S)Nc1ccc(Cl)c([N+](=O)[O-])c1)c1ccccn1`, the inhibition in assay [4] is 20%; with Human alphaherpesvirus 1 [1], 7%. Further, the kinact amounted to 0 h⁻¹ in assay [5] and 45 h⁻¹ with Human alphaherpesvirus 1 [3]. Besides, the Inhibitory index in assay [6] amounted to 0.24; with Human alphaherpesvirus 1 [2] it was 48. Besides, in assay [7], the Apparent selectivity (HSV-1/human inhibition index ratio) is 200.

With `C/C(=N\N=C(/S)N/N=C(\S)Nc1cccc(Cl)c1)c1ccccn1`, the inhibition came out at 48% in assay [4] and 50% in the assay with Human alphaherpesvirus 1 [1]. Further, the inactivation rate constant (kinact) in assay [5] is 0 h⁻¹; in the assay on Human alphaherpesvirus 1 [3], 36 h⁻¹. Further, the Inhibitory index stood at 0.9 in assay [6] and 72 in the assay with Human alphaherpesvirus 1 [2]. In assay [7], the Apparent selectivity (HSV-1/human inhibition index ratio) was 80.

As to `C/C(=N\N=C(/S)N/N=C(\S)Nc1ccc(Br)cc1)c1ccccn1`, the figures for the inhibition (in assay [4]; in the assay on Human alphaherpesvirus 1 [1]) were 29% and 23%, respectively. The values for the maximal inactivation rate constant (kinact) (in assay [5]; in the assay with Human alphaherpesvirus 1 [3]) were 2 h⁻¹ and 44 h⁻¹, respectively. In addition, the values for the Inhibitory index (in assay [6]; in the assay with Human alphaherpesvirus 1 [2]) were 3.2 and 57, respectively. Further, in assay [7], the Apparent selectivity (HSV-1/human inhibition index ratio) was 18.

On to `C/C(=N\N=C(/S)N/N=C(\S)Nc1ccccc1C(F)(F)F)c1ccccn1`, for which the results for the inhibition (in assay [4]; in the assay on Human alphaherpesvirus 1 [1]) were 43% and 6%, respectively. The results for the kinact (in assay [5]; in the assay on Human alphaherpesvirus 1 [3]) were 3 h⁻¹ and 10 h⁻¹, respectively. Besides, the Inhibitory index came to 5.9 in assay [6] and 11 with Human alphaherpesvirus 1 [2]. The Apparent selectivity (HSV-1/human inhibition index ratio) in assay [7] was 1.8.

In the case of `CC(C)C/C(=N\N=C(/S)N/N=C(\S)Nc1ccccc1Cl)c1ccccn1`, the figures for the inhibition (in assay [4]; in the assay with Human alphaherpesvirus 1 [1]) were 25% and 38%, respectively. In addition, the kinact in assay [5] was 0 h⁻¹; in the assay on Human alphaherpesvirus 1 [3] it was 14 h⁻¹. Moreover, the values for the Inhibitory index (in assay [6]; in the assay on Human alphaherpesvirus 1 [2]) were 0.33 and 23, respectively. In assay [7], the Apparent selectivity (HSV-1/human inhibition index ratio) came to 70.
